Test results taken from ChEMBL document CHEMBL5058577, “EUbOPEN Chemogenomics Library 2 (Multiplex)” (2022).
Where “and” joins values, the source holds several entries; their conditions need not be identical. Equal entries are not always repeated.

Tested on: Fibroblast
Test: Multiplex assay against human fibroblast
Assay type: toxicity, cell-based
In short: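 Per cents of healthy-nucleus cells form the tubulin, mitochondrial-mass and membrane-permeability phenotype values. Live cells were stained at seeding with Hoechst33342, BioTracker Green Microtubule Cytoskeleton Dye, MitoTracker Red and Annexin V Alexa Fluor 680. After compound addition they were imaged on a CQ1 microscope at 37°C and 5% CO2, and CellPathfinder machine-learning gating split them into Hoechst high-intensity objects or normal cells, normal cells into healthy, pyknosed or fragmented nuclei, and pyknosed cells into mitotic or apoptotic.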

[1] = 12 h, 10 µM, compound concentration 10 uM, replicate 1
[2] = 12 h, 10 µM, compound concentration 10 uM, replicate 2
[3] = 24 h, 10 µM, compound concentration 10 uM, replicate 1
[4] = 24 h, 10 µM, compound concentration 10 uM, replicate 2
[5] = 48 h, 10 µM, compound concentration 10 uM, replicate 1
[6] = 48 h, 10 µM, compound concentration 10 uM, replicate 2
[7] = 12 h, 1 µM, compound concentration 1 uM, replicate 1
[8] = 12 h, 1 µM, compound concentration 1 uM, replicate 2
[9] = 24 h, 1 µM, compound concentration 1 uM, replicate 1
[10] = 24 h, 1 µM, compound concentration 1 uM, replicate 2
[11] = 48 h, 1 µM, compound concentration 1 uM, replicate 1
[12] = 48 h, 1 µM, compound concentration 1 uM, replicate 2

CC(=O)O[C@H]1C(=O)[C@@]2(C)[C@H]([C@H](OC(=O)c3ccccc3)[C@]3(O)C[C@H](OC(=O)[C@H](O)[C@@H](NC(=O)c4ccccc4)c4ccccc4)C(C)=C1C3(C)C)[C@]1(OC(C)=O)CO[C@@H]1C[C@@H]2O [PACLITAXEL]
Population Apoptotic (%) [1]: 65% and 41%
Population Fragmented Nuclei (%) [1]: 19% and 23%
Population Healthy Nuclei (%) [1]: 63% and 56%
Population Hoechst High Intensity Objects (%) [1]: 5% and 3%
Population Membrane Permeable-Phenotype (%) [1]: 0% and 1%
Population Mitochondria Different-Phenotype (%) [1]: 10% and 9%
Population Mitotic Cells (%) [1]: 34% and 58%
Population Normal (%) [1]: 94% and 96%
Population Pyknosed Nuclei (%) [1]: 16% and 19%
Population Tubulin-Different-Phenotype (%) [1]: 17% and 19%
Total Cell Count [1]: 167 and 151
Population Apoptotic (%) [2]: 39% and 43%
Population Fragmented Nuclei (%) [2]: 34% and 32%
Population Healthy Nuclei (%) [2]: 39% and 32%
Population Hoechst High Intensity Objects (%) [2]: 1%
Population Membrane Permeable-Phenotype (%) [2]: 6% and 8%
Population Mitochondria Different-Phenotype (%) [2]: 13% and 19%
Population Mitotic Cells (%) [2]: 60% and 56%
Population Normal (%) [2]: 98%
Population Pyknosed Nuclei (%) [2]: 25% and 34%
Population Tubulin-Different-Phenotype (%) [2]: 44% and 52%
Total Cell Count [2]: 111 and 142
Population Apoptotic (%) [3]: 70% and 60%
Population Fragmented Nuclei (%) [3]: 19% and 21%
Population Healthy Nuclei (%) [3]: 63% and 58%
Population Hoechst High Intensity Objects (%) [3]: 1% and 3%
Population Membrane Permeable-Phenotype (%) [3]: 0% and 1%
Population Mitochondria Different-Phenotype (%) [3]: 9% and 13%
Population Mitotic Cells (%) [3]: 29% and 40%
Population Normal (%) [3]: 98% and 96%
Population Pyknosed Nuclei (%) [3]: 16% and 20%
Population Tubulin-Different-Phenotype (%) [3]: 12% and 24%
Total Cell Count [3]: 164 and 155
Population Apoptotic (%) [4]: 30% and 62%
Population Fragmented Nuclei (%) [4]: 36% and 27%
Population Healthy Nuclei (%) [4]: 45% and 43%
Population Hoechst High Intensity Objects (%) [4]: 2% and 4%
Population Membrane Permeable-Phenotype (%) [4]: 6% and 11%
Population Mitochondria Different-Phenotype (%) [4]: 10% and 19%
Population Mitotic Cells (%) [4]: 70% and 37%
Population Normal (%) [4]: 97%
Population Pyknosed Nuclei (%) [4]: 18% and 29%
Population Tubulin-Different-Phenotype (%) [4]: 40% and 48%
Total Cell Count [4]: 114 and 125
Population Apoptotic (%) [5]: 76% and 84%
Population Fragmented Nuclei (%) [5]: 31% and 28%
Population Healthy Nuclei (%) [5]: 50% and 53%
Population Hoechst High Intensity Objects (%) [5]: 4%
Population Membrane Permeable-Phenotype (%) [5]: 0%
Population Mitochondria Different-Phenotype (%) [5]: 16% and 18%
Population Mitotic Cells (%) [5]: 23% and 16%
Population Normal (%) [5]: 95%
Population Pyknosed Nuclei (%) [5]: 17%
Population Tubulin-Different-Phenotype (%) [5]: 20% and 23%
Total Cell Count [5]: 177 and 150
Population Apoptotic (%) [6]: 54% and 56%
Population Fragmented Nuclei (%) [6]: 48% and 41%
Population Healthy Nuclei (%) [6]: 42% and 47%
Population Hoechst High Intensity Objects (%) [6]: 0% and 1%
Population Membrane Permeable-Phenotype (%) [6]: 3% and 8%
Population Mitochondria Different-Phenotype (%) [6]: 9% and 14%
Population Mitotic Cells (%) [6]: 45% and 43%
Population Normal (%) [6]: 100% and 98%
Population Pyknosed Nuclei (%) [6]: 8% and 11%
Population Tubulin-Different-Phenotype (%) [6]: 40% and 54%
Total Cell Count [6]: 129 and 146

C[C@H](NC(=O)c1c(C(F)F)nn(C)c1Oc1cccc(C(F)(F)F)c1)c1ccc(C(=O)O)cc1 [PALUPIPRANT]
Population Apoptotic (%) [7]: 26%
Population Fragmented Nuclei (%) [7]: 29%
Population Healthy Nuclei (%) [7]: 57%
Population Hoechst High Intensity Objects (%) [7]: 5%
Population Membrane Permeable-Phenotype (%) [7]: 0%
Population Mitochondria Different-Phenotype (%) [7]: 4%
Population Mitotic Cells (%) [7]: 73%
Population Normal (%) [7]: 94%
Population Pyknosed Nuclei (%) [7]: 12%
Population Tubulin-Different-Phenotype (%) [7]: 23%
Total Cell Count [7]: 187
Population Apoptotic (%) [8]: 24%
Population Fragmented Nuclei (%) [8]: 23%
Population Healthy Nuclei (%) [8]: 52%
Population Hoechst High Intensity Objects (%) [8]: 6%
Population Membrane Permeable-Phenotype (%) [8]: 11%
Population Mitochondria Different-Phenotype (%) [8]: 6%
Population Mitotic Cells (%) [8]: 75%
Population Normal (%) [8]: 93%
Population Pyknosed Nuclei (%) [8]: 23%
Population Tubulin-Different-Phenotype (%) [8]: 55%
Total Cell Count [8]: 148
Population Apoptotic (%) [1]: 45%
Population Fragmented Nuclei (%) [1]: 13%
Population Healthy Nuclei (%) [1]: 70%
Population Hoechst High Intensity Objects (%) [1]: 2%
Population Membrane Permeable-Phenotype (%) [1]: 2%
Population Mitochondria Different-Phenotype (%) [1]: 6%
Population Mitotic Cells (%) [1]: 55%
Population Normal (%) [1]: 97%
Population Pyknosed Nuclei (%) [1]: 16%
Population Tubulin-Different-Phenotype (%) [1]: 45%
Total Cell Count [1]: 126
Population Apoptotic (%) [2]: 35%
Population Fragmented Nuclei (%) [2]: 42%
Population Healthy Nuclei (%) [2]: 35%
Population Hoechst High Intensity Objects (%) [2]: 14%
Population Membrane Permeable-Phenotype (%) [2]: 13%
Population Mitochondria Different-Phenotype (%) [2]: 13%
Population Mitotic Cells (%) [2]: 64%
Population Normal (%) [2]: 85%
Population Pyknosed Nuclei (%) [2]: 22%
Population Tubulin-Different-Phenotype (%) [2]: 60%
Total Cell Count [2]: 149
Population Apoptotic (%) [9]: 40%
Population Fragmented Nuclei (%) [9]: 32%
Population Healthy Nuclei (%) [9]: 58%
Population Hoechst High Intensity Objects (%) [9]: 5%
Population Membrane Permeable-Phenotype (%) [9]: 1%
Population Mitochondria Different-Phenotype (%) [9]: 4%
Population Mitotic Cells (%) [9]: 60%
Population Normal (%) [9]: 94%
Population Pyknosed Nuclei (%) [9]: 8%
Population Tubulin-Different-Phenotype (%) [9]: 15%
Total Cell Count [9]: 178
Population Apoptotic (%) [10]: 42%
Population Fragmented Nuclei (%) [10]: 26%
Population Healthy Nuclei (%) [10]: 53%
Population Hoechst High Intensity Objects (%) [10]: 7%
Population Membrane Permeable-Phenotype (%) [10]: 8%
Population Mitochondria Different-Phenotype (%) [10]: 5%
Population Mitotic Cells (%) [10]: 57%
Population Normal (%) [10]: 92%
Population Pyknosed Nuclei (%) [10]: 20%
Population Tubulin-Different-Phenotype (%) [10]: 51%
Total Cell Count [10]: 141
Population Apoptotic (%) [3]: 60%
Population Fragmented Nuclei (%) [3]: 18%
Population Healthy Nuclei (%) [3]: 62%
Population Hoechst High Intensity Objects (%) [3]: 5%
Population Membrane Permeable-Phenotype (%) [3]: 2%
Population Mitochondria Different-Phenotype (%) [3]: 7%
Population Mitotic Cells (%) [3]: 39%
Population Normal (%) [3]: 94%
Population Pyknosed Nuclei (%) [3]: 18%
Population Tubulin-Different-Phenotype (%) [3]: 35%
Total Cell Count [3]: 131
Population Apoptotic (%) [4]: 38%
Population Fragmented Nuclei (%) [4]: 40%
Population Healthy Nuclei (%) [4]: 42%
Population Hoechst High Intensity Objects (%) [4]: 10%
Population Membrane Permeable-Phenotype (%) [4]: 13%
Population Mitochondria Different-Phenotype (%) [4]: 3%
Population Mitotic Cells (%) [4]: 61%
Population Normal (%) [4]: 89%
Population Pyknosed Nuclei (%) [4]: 17%
Population Tubulin-Different-Phenotype (%) [4]: 51%
Total Cell Count [4]: 138
Population Apoptotic (%) [11]: 53%
Population Fragmented Nuclei (%) [11]: 34%
Population Healthy Nuclei (%) [11]: 57%
Population Hoechst High Intensity Objects (%) [11]: 11%
Population Membrane Permeable-Phenotype (%) [11]: 0%
Population Mitochondria Different-Phenotype (%) [11]: 4%
Population Mitotic Cells (%) [11]: 46%
Population Normal (%) [11]: 88%
Population Pyknosed Nuclei (%) [11]: 7%
Population Tubulin-Different-Phenotype (%) [11]: 29%
Total Cell Count [11]: 184
Population Fragmented Nuclei (%) [12]: 30%
Population Healthy Nuclei (%) [12]: 50%
Population Hoechst High Intensity Objects (%) [12]: 3%
Population Membrane Permeable-Phenotype (%) [12]: 4%
Population Normal (%) [12]: 96%
Population Pyknosed Nuclei (%) [12]: 19%
Population Tubulin-Different-Phenotype (%) [12]: 53%
Total Cell Count [12]: 147
Population Apoptotic (%) [5]: 73%
Population Fragmented Nuclei (%) [5]: 20%
Population Healthy Nuclei (%) [5]: 60%
Population Hoechst High Intensity Objects (%) [5]: 4%
Population Membrane Permeable-Phenotype (%) [5]: 1%
Population Mitochondria Different-Phenotype (%) [5]: 8%
Population Mitotic Cells (%) [5]: 26%
Population Normal (%) [5]: 95%
Population Pyknosed Nuclei (%) [5]: 18%
Population Tubulin-Different-Phenotype (%) [5]: 46%
Total Cell Count [5]: 130
Population Apoptotic (%) [6]: 60%
Population Fragmented Nuclei (%) [6]: 45%
Population Healthy Nuclei (%) [6]: 45%
Population Hoechst High Intensity Objects (%) [6]: 13%
Population Membrane Permeable-Phenotype (%) [6]: 10%
Population Mitochondria Different-Phenotype (%) [6]: 6%
Population Mitotic Cells (%) [6]: 40%
Population Normal (%) [6]: 86%
Population Pyknosed Nuclei (%) [6]: 9%
Population Tubulin-Different-Phenotype (%) [6]: 50%
Total Cell Count [6]: 122
